Reference: paper PMC13424379 (Fundamental Research, 2024)

Assays:
[1] = system: Tg (fli1a: EGFP) zebrafish; assay: Zebrafish vascular injury model; format: in vivo; settings: for dose relation of the ameliorative effect on vascular injury: different concentrations, PTK787 model
Procedure, shortened: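 Tg(fli1a:EGFP) embryos at 24 hpf were dechorionated with 1 mg·mL⁻¹ protease E and placed 10 per well, 3 wells per group, in fish water (NaCl/KCl/CaCl2/MgSO4). Groups were vehicle (0.1% DMSO), 0.2 µg·mL⁻¹ PTK787, PTK787 plus 0.2 mg·mL⁻¹ aspirin, and PTK787 plus test compound. Exposure lasted 24 h at 28.5 °C on a 14/10 h light/dark cycle. ISV development was observed and ISV length measured.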

T1R3 = target: T1, T1R3 (Homo sapiens, UniProt Q7RTX0); assay: T1R3-HEMT biosensor interaction, dissociation constant; format: binding
T1 sequence (Q7RTX0 21-852): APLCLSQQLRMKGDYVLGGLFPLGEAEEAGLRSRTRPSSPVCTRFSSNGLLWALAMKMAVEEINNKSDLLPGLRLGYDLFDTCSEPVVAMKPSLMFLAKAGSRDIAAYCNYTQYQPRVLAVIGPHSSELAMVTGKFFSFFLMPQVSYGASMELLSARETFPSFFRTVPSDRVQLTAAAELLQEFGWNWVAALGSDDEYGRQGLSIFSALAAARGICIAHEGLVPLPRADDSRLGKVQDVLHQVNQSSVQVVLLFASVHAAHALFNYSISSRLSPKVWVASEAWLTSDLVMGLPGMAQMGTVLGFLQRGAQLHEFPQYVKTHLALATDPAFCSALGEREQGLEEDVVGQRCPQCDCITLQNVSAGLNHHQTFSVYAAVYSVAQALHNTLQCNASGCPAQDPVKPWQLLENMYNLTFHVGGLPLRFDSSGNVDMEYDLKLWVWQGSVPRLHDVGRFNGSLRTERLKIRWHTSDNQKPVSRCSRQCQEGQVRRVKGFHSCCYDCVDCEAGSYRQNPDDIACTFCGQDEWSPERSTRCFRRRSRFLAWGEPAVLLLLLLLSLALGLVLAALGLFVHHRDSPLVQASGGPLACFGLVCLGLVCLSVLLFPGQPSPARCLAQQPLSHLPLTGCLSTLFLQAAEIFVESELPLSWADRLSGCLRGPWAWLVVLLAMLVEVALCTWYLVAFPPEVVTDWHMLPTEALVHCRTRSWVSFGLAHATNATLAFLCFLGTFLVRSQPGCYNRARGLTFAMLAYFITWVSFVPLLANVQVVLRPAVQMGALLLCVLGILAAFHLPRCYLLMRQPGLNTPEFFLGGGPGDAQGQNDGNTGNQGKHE

T1R2 = target: T2, T1R2 (Homo sapiens, UniProt Q8TE23); assay: T1R2-HEMT biosensor interaction, dissociation constant; format: binding
T2 sequence (Q8TE23 20-839): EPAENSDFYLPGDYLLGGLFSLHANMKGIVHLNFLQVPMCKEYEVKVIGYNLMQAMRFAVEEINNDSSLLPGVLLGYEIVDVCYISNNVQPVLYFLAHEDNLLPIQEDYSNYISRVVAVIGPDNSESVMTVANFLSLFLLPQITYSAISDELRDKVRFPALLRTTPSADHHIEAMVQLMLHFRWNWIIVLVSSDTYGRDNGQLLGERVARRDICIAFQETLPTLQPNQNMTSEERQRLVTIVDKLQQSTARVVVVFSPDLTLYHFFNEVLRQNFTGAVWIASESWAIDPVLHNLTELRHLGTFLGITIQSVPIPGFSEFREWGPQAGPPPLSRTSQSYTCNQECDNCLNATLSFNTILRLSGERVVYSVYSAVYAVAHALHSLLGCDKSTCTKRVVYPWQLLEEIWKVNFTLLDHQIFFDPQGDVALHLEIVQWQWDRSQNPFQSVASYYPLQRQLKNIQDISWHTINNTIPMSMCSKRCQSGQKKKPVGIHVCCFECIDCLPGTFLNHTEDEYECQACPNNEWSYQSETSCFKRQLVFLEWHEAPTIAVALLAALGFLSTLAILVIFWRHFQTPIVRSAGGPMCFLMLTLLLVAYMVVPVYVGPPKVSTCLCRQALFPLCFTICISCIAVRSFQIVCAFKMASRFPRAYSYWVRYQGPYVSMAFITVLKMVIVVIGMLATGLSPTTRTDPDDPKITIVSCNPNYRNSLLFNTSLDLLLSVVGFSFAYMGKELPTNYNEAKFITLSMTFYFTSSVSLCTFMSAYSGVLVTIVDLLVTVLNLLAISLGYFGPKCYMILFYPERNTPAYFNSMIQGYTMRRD
Procedure, shortened: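 Recombinant T1R2 and T1R3 proteins (100 μg·mL⁻¹) were immobilised on an AlGaAs/GaAs HEMT chip at 4 °C. Test compounds in 0.5% DMSO were applied at eleven concentrations from 0.1 pmol·L⁻¹ to 1 mmol·L⁻¹. KD was derived by a linear fit of [C]/ΔI against [C], where ΔI is the current change and ΔImax the saturated current change.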

Tg (mpx: EGFP) zebrafish = assay: Zebrafish immunocompromised model; format: in vivo; settings: for immune enhancement (number of neutrophils): compared to the model group
[2] = 25 µM·L^−1, with 0.2 µg·mL^−1 PTK787, compared with the model group

Question: How did the “total length of ISVs” value ([1]; 0.2 µg·mL^−1, compared with the control group, 24 h exposure) turn out when `Clc1ccc(Nc2nnc(Cc3ccncc3)c3ccccc23)cc1` [PTK787, Vatalanib (PTK787) 2HCl, reference compound] was run?
Answer: significantly reduce

Question: What about the teratogenicity ([1]; 0.2 µg·mL^−1, zebrafish embryos) of the same compound?
Answer: not teratogenic

Question: `C=C1CCC[C@]2(C)C=C3OC(=O)C(C)=C3C[C@@H]12` [atractylenolide I] was tested. Which “effect on ISVs” value ([1]; 50 µM·L^−1, with 0.2 µg·mL^−1 PTK787, compared with the model group) did it give?
Answer: significantly promote ISVs

Question: And the “dose relation of the ameliorative effect on vascular injury” value [1]?
Answer: dose-dependent effects

Question: And the Kd (T1R3)?
Answer: 0.0882 nM

Question: What about the Kd (T1R2) of the same compound?
Answer: 1.06 nM

Question: What does the source list for `COc1ccc(-c2coc3cc(O)ccc3c2=O)cc1O` [calycosin]?
Answer: immune enhancement (number of neutrophils) (Tg (mpx: EGFP) zebrafish; 50 µM·L^−1, with 100 µg·mL^−1 vinorelbine): immune-enhancing effect; effect on ISVs [1, 2]: significantly promote ISVs; dose relation of the ameliorative effect on vascular injury [1]: stronger at a low dose; Kd (T1R3): 0.641 nM; Kd (T1R2): 0.0017 nM

Question: `C[C@@H]1CC[C@@]2(OC1)O[C@H]1C[C@H]3[C@@H]4CC=C5C[C@@H](O)C[C@@H](O)[C@]5(C)[C@H]4CC[C@]3(C)[C@H]1[C@@H]2C` [ruscogenin] was tested. Which “immune enhancement (number of neutrophils)” value (Tg (mpx: EGFP) zebrafish; 100 µM·L^−1, with 100 µg·mL^−1 vinorelbine) did it give?
Answer: immune-enhancing effect

Question: And the “effect on ISVs” value [1, 2]?
Answer: significantly promote ISVs

Question: And the “dose relation of the ameliorative effect on vascular injury” value [1]?
Answer: stronger at medium and high doses

Question: What about the Kd (T1R3) of the same compound?
Answer: 0.217 nM

Question: What about the Kd (T1R2) of the same compound?
Answer: 52.5 nM

Question: With `CCC1=C[C@@H]2CN(C1)Cc1c([nH]c3ccccc13)[C@@](C(=O)OC)(c1cc3c(cc1OC)N(C)[C@H]1[C@@](O)(C(=O)OC)[C@H](OC(C)=O)[C@]4(CC)C=CCN5CC[C@]31[C@@H]54)C2` [vinorelbine, Vinorelbine, reference compound] as the compound, how does the “number of neutrophils in the zebrafish tail” value (Tg (mpx: EGFP) zebrafish; 100 µg·mL^−1, model construction) read?
Answer: significantly reduced
